ChEMBL document CHEMBL1123049, “Functionalized congeners of adenosine: preparation of analogues with high affinity for A1-adenosine receptors” (J Med Chem, 1985)

Biological target: T1, Adenosine receptor A1 (Rattus norvegicus, UniProt P25099)
T1 sequence (P25099 whole entry): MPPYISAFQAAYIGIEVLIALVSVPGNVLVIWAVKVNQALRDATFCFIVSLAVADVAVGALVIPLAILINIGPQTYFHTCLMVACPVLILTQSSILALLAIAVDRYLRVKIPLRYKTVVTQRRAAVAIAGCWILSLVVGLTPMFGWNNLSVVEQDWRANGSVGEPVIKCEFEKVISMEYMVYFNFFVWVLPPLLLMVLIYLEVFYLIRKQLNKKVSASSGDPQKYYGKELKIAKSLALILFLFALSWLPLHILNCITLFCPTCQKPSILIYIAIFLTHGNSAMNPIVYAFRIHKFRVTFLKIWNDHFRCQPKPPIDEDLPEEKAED
Test: Inhibition of binding of 1 nM N6-[3H]cyclohexyladenosine to adenosine A1 receptor on rat cerebral cortical membranes.
Type: cell membranes, Membrane
In short: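 Displacement of 1 nM N6-[3H]cyclohexyladenosine by a range of analogue concentrations, run in triplicate in at least two separate experiments. IC50 estimated graphically for each experiment. Values are mean ± SEM of two to four experiments.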

## OC[C@H]1O[C@@H](n2cnc3c(Nc4ccccc4)ncnc32)[C@H](O)[C@@H]1O [N6-PHENYLADENOSINE]
  Ki: 3.2 nM

## COC(=O)Cc1ccc(NC(=O)Cc2ccc(Nc3ncnc4c3ncn4C3O[C@H](CO)[C@@H](O)[C@H]3O)cc2)cc1 (some centres not stated)
  Ki: 2.5 nM

## Cc1ccc(NC(=O)Cc2ccc(Nc3ncnc4c3ncn4C3O[C@H](CO)[C@@H](O)[C@H]3O)cc2)cc1 (some centres not stated)
  Ki: 1.7 nM

## Cc1cccc(NC(=O)Cc2ccc(Nc3ncnc4c3ncn4C3O[C@H](CO)[C@@H](O)[C@H]3O)cc2)c1 (some centres not stated)
  Ki: 2 nM

## CNC(=O)CNC(=O)C(Cc1ccc(NC(=O)Cc2ccc(Nc3ncnc4c3ncn4C3O[C@H](CO)[C@@H](O)[C@H]3O)cc2)cc1)NC(=O)OC(C)(C)C (some centres not stated)
  Ki: 13 nM

## NNC(=O)Cc1ccc(NC(=O)Cc2ccc(Nc3ncnc4c3ncn4C3O[C@H](CO)[C@@H](O)[C@H]3O)cc2)cc1 (some centres not stated)
  Ki: 4.5 nM

## O=C(CCc1ccc(O)cc1)NCCNC(=O)Cc1ccc(NC(=O)Cc2ccc(Nc3ncnc4c3ncn4C3O[C@H](CO)[C@@H](O)[C@H]3O)cc2)cc1 (some centres not stated)
  Ki: 4.5 nM

## COc1ccc(Nc2ncnc3c2ncn3[C@@H]2O[C@H](CO)[C@@H](O)[C@H]2O)cc1
  Ki: 2.3 nM

## O=C(CCCCC1SCC2NC(=O)NC21)NCCNC(=O)Cc1ccc(NC(=O)Cc2ccc(Nc3ncnc4c3ncn4C3O[C@H](CO)[C@@H](O)[C@H]3O)cc2)cc1 (some centres not stated)
  Ki: 11.4 nM

## CCOC(=O)CNC(=O)Cc1ccc(Nc2ncnc3c2ncn3C2O[C@H](CO)[C@@H](O)[C@H]2O)cc1 (some centres not stated)
  Ki: 15 nM

## CC(=O)NCCNC(=O)Cc1ccc(NC(=O)Cc2ccc(Nc3ncnc4c3ncn4C3O[C@H](CO)[C@@H](O)[C@H]3O)cc2)cc1 (some centres not stated)
  Ki: 9.3 nM

## COC(=O)C(Cc1ccc(NC(=O)Cc2ccc(Nc3ncnc4c3ncn4C3O[C@H](CO)[C@@H](O)[C@H]3O)cc2)cc1)NC(=O)C(F)(F)F (some centres not stated)
  Ki: 18 nM

## Cc1ccccc1NC(=O)Cc1ccc(Nc2ncnc3c2ncn3C2O[C@H](CO)[C@@H](O)[C@H]2O)cc1 (some centres not stated)
  Ki: 6.8 nM

## O=C(O)Cc1ccc(Nc2ncnc3c2ncn3C2O[C@H](CO)[C@@H](O)[C@H]2O)cc1 (some centres not stated)
  Ki: 210 nM

## O=C(Cc1ccc(Nc2ncnc3c2ncn3C2O[C@H](CO)[C@@H](O)[C@H]2O)cc1)Nc1ccc(C(F)(F)F)cc1 (some centres not stated)
  Ki: 3.3 nM

## Cc1ccc(Nc2ncnc3c2ncn3C2O[C@H](CO)[C@@H](O)[C@H]2O)cc1 (some centres not stated)
  Ki: 2.5 nM

## CNC(=O)Cc1ccc(NC(=O)Cc2ccc(Nc3ncnc4c3ncn4C3O[C@H](CO)[C@@H](O)[C@H]3O)cc2)cc1 (some centres not stated)
  Ki: 6.7 nM
